Measured values as given in ChEMBL document CHEMBL2390839, “Di-alkylated paromomycin derivatives: targeting the membranes of gram positive pathogens that cause skin infections” (Bioorg Med Chem, 2013).
Converted amounts (≈) assume the structure as drawn. The source made the active and inactive calls. No cut-off for these calls is given here. Non-standard residues stand in square brackets, D forms with d. Residues, ends and D or L forms follow the SMILES beside them. *: point of attachment. NHCH2CH2OH = OCCN*; For = O=C*

Columns and labels:
[1] = Hemolytic activity in rat RBC assessed as hemoglobin release at 2 ug/mL after 1 hr by microplate reader analysis relative to control; type: ADME, cell-based, Erythrocyte; conditions: red blood cells (RBC), read-out: Activity
Summary of the method: (§1)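 Rat RBCs (2% w/w) incubated 1 h at 37 °C, 5% CO2 with twofold dilutions starting at 256 µg/mL. PBS served as negative control and 1% w/v Triton X100 as the 100% lysis control. After centrifugation (2000 rpm, 10 min), supernatant absorbance read at 550 nm. Hemoglobin release expressed as % of Triton. Triplicates, with blood from at least two rats.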

[2] = Hemolytic activity in rat RBC assessed as hemoglobin release at 64 ug/mL after 1 hr by microplate reader analysis; type: ADME, cell-based; conditions: erythrocyte; summary of the method: as §1
[3] = Hemolytic activity in rat RBC assessed as hemoglobin release at 256 ug/mL after 1 hr by microplate reader analysis relative to control; type: ADME, cell-based, Erythrocyte; conditions: red blood cells (RBC), read-out: Activity
Summary of the method: (§2)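 Rat RBCs (2% w/w) were exposed to compound for 1 h at 37 °C, 5% CO2, using twofold dilutions from 256 µg/mL. PBS served as the negative control and 1% w/v Triton X-100 as the 100% lysis control. After centrifugation (2000 rpm, 10 min), supernatant absorbance was read at 550 nm and expressed as % hemoglobin release relative to Triton. Assays were run in triplicate, averaged over blood from at least two rats.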

Streptococcus pyogenes [4] = assay: Antibacterial activity against Streptococcus pyogenes serotype T5 assessed as growth inhibition after 24 hrs by MTT assay; type: functional; conditions: serotype T5, 24 h
Summary of the method: (§3)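 Starter cultures were grown 24 h at 37 °C, 5% CO2, aerobic, then diluted in fresh medium to OD600 0.004. Twofold serial dilutions started at 64 µg/mL. After 24 h of incubation, MTT (1 mg/mL solution) was added and plates were incubated 2 h more at 37 °C. MIC was taken as the lowest concentration with no growth. Two independent experiments were run, each in triplicate.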

Streptococcus pyogenes [5] = assay: Antibacterial activity against glossy colony producing Streptococcus pyogenes assessed as growth inhibition after 24 hrs by MTT assay; type: functional; summary of the method: as §3
Streptococcus pyogenes [6] = assay: Antibacterial activity against Streptococcus pyogenes JRS75 assessed as growth inhibition after 24 hrs by MTT assay; type: functional; conditions: JRS75, 24 h; summary of the method: as §3
Streptococcus pyogenes [7] = assay: Antibacterial activity against Streptococcus pyogenes serotype M24 assessed as growth inhibition after 24 hrs by MTT assay; type: functional; conditions: serotype M24, 24 h; summary of the method: as §3
[8] = Antibacterial activity against Streptococcus pyogenes serotype M5 assessed as growth inhibition after 24 hrs by MTT assay; type: functional; summary of the method: as §3
[9] = Antibacterial activity against Streptococcus pyogenes serotype M3 assessed as growth inhibition after 24 hrs by MTT assay; type: functional; summary of the method: as §3
[10] = Antibacterial activity against Streptococcus pyogenes serotype M2 assessed as growth inhibition after 24 hrs by MTT assay; type: functional; summary of the method: as §3
Streptococcus pyogenes [11] = assay: Antibacterial activity against Streptococcus pyogenes serotype M1T1 assessed as growth inhibition after 24 hrs by MTT assay; type: functional; conditions: serotype M1T1, 24 h; summary of the method: as §3
Streptococcus pyogenes [12] = assay: Antibacterial activity against Streptococcus pyogenes MGAS9429 assessed as growth inhibition after 24 hrs by MTT assay; type: functional; conditions: MGAS9429, 24 h; summary of the method: as §3
Staphylococcus aureus [13] = assay: Antibacterial activity against Staphylococcus aureus Cowan ATCC 12598 assessed as growth inhibition after 24 hrs by MTT assay; type: functional; conditions: Cowan ATCC 12598, 24 h
Summary of the method: (§4)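 Starter cultures grown 24 h at 37 °C, 5% CO2, aerobic, then diluted in fresh medium to OD600 0.004. Twofold serial dilutions from 64 µg/mL, 24 h incubation. MTT (1 mg/mL solution) added, then 2 h at 37 °C. MIC = lowest concentration with no visible growth. Two independent experiments, each in triplicate.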

[14] = Antibacterial activity against biofilm-positive Staphylococcus epidermidis RP62A ATCC 35984 assessed as growth inhibition after 24 hrs by MTT assay; type: functional; conditions: ATCC 35984, 24 h; summary of the method: as §3
[15] = system: Staphylococcus epidermidis; assay: Antibacterial activity against biofilm-negative Staphylococcus epidermidis ATCC 12228 assessed as growth inhibition after 24 hrs by MTT assay; type: functional; conditions: ATCC 12228, 24 h; summary of the method: as §3
Staphylococcus aureus [16] = assay: Antibacterial activity against methicillin-resistant Staphylococcus aureus assessed as growth inhibition after 24 hrs by MTT assay; type: functional; summary of the method: as §4
Staphylococcus aureus [17] = assay: Antibacterial activity against Staphylococcus aureus NCTC 6571 assessed as growth inhibition after 24 hrs by MTT assay; type: functional; conditions: NCTC 6571, 24 h; summary of the method: as §4
[18] = system: Staphylococcus epidermidis; assay: Antibacterial activity against Staphylococcus epidermidis ATCC 12228 assessed as cell surface wrinkling at 1 ug/mL after 1 hr by scanning electron microscopic analysis; type: functional, organism-based
Summary of the method: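 S. epidermidis ATCC12228 grown 4 h at 37 °C, aerobic, to OD600 0.2. Cells washed in PBS pH 7.4 and resuspended to OD600 1.0. Treated with 1 µg/mL for 1 h at 37 °C, then diluted twofold. Washed, fixed overnight at 4 °C in 2.5% glutaraldehyde/PBS, dehydrated through graded ethanol, vacuum-dried, Pd-Au coated and imaged by SEM. Compared against untreated cells.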

[19] = Hemolytic activity in rat RBC assessed as hemoglobin release at 128 ug/mL after 1 hr by microplate reader analysis; type: ADME, cell-based; conditions: erythrocyte; summary of the method: as §2
[20] = Hemolytic activity in rat RBC assessed as hemoglobin release at 16 ug/mL after 1 hr by microplate reader analysis relative to control; type: ADME, cell-based, Erythrocyte; conditions: red blood cells (RBC), read-out: Activity; summary of the method: as §2

SMILES | hemolysis at 1 h, 2 ug/mL [1] | Activity [2] | hemolysis at 1 h, 256 ug/mL [3] | MIC (Streptococcus pyogenes [4]) | MIC (Streptococcus pyogenes [5]) | MIC (Streptococcus pyogenes [6]) | MIC (Streptococcus pyogenes [7]) | MIC [8] | MIC [9] | MIC [10] | MIC (Streptococcus pyogenes [11]) | MIC (Streptococcus pyogenes [12]) | MIC (Staphylococcus aureus [13]) | MIC [14] | MIC [15] | MIC (Staphylococcus aureus [16]) | MIC (Staphylococcus aureus [17]) | Activity [18] | Activity [19] | hemolysis at 1 h, 16 ug/mL [20]
CC(C)C[C@@H](NC(=O)[C@H](C)NC(=O)CNC(=O)[C@@H](NC=O)C(C)C)C(=O)N[C@@H](C)C(=O)N[C@@H](C(=O)N[C@H](C(=O)N[C@@H](C(=O)N[C@@H](Cc1c[nH]c2ccccc12)C(=O)N[C@H](CC(C)C)C(=O)N[C@@H](Cc1c[nH]c2ccccc12)C(=O)N[C@H](CC(C)C)C(=O)N[C@@H](Cc1c[nH]c2ccccc12)C(=O)N[C@H](CC(C)C)C(=O)N[C@@H](Cc1c[nH]c2ccccc12)C(=O)NCCO)C(C)C)C(C)C)C(C)C [GRAMICIDIN D] (For-VGA[dL]A[dV]V[dV]W[dL]W[dL]W[dL]W-NHCH2CH2OH) | 2.4% | Toxic | < 60% | 2 µg/mL (≈ 1.06 µM) | 16 µg/mL (≈ 8.5 µM) | < 0.5 µg/mL | < 0.5 µg/mL | < 0.5 µg/mL | < 0.5 µg/mL | < 0.5 µg/mL | < 0.5 µg/mL | > 64 µg/mL | > 64 µg/mL | 2 µg/mL (≈ 1.06 µM) | 8 µg/mL (≈ 4.25 µM) | 64 µg/mL (≈ 34 µM) | 32 µg/mL (≈ 17 µM) | – | – | –
NC[C@@H]1O[C@H](O[C@H]2[C@@H](O)[C@H](O[C@@H]3[C@@H](O)[C@H](N)C[C@H](N)[C@H]3O[C@H]3O[C@H](CO)[C@@H](O)[C@H](O)[C@H]3N)O[C@@H]2CO)[C@H](N)[C@@H](O)[C@@H]1O [PAROMOMYCIN] | – | – | – | 16 µg/mL (≈ 26 µM) | 64 µg/mL (≈ 104 µM) | 64 µg/mL (≈ 104 µM) | 64 µg/mL (≈ 104 µM) | 32 µg/mL (≈ 52 µM) | 32 µg/mL (≈ 52 µM) | 64 µg/mL (≈ 104 µM) | 64 µg/mL (≈ 104 µM) | > 64 µg/mL | 16 µg/mL (≈ 26 µM) | > 64 µg/mL | 2 µg/mL (≈ 3.25 µM) | > 64 µg/mL | > 64 µg/mL | Active | – | –
CCCCCCSC[C@H]1O[C@H](O[C@H]2[C@H](O[C@@H]3O[C@H](CSCCCCCC)[C@@H](O[C@H]4O[C@@H](CN)[C@@H](O)[C@H](O)[C@H]4N)[C@H]3O)[C@@H](O)[C@H](N)C[C@@H]2N)[C@H](N)[C@@H](O)[C@@H]1O | – | – | 3.4% | 4 µg/mL (≈ 4.9 µM) | 8 µg/mL (≈ 9.8 µM) | 8 µg/mL (≈ 9.8 µM) | 8 µg/mL (≈ 9.8 µM) | 8 µg/mL (≈ 9.8 µM) | 4 µg/mL (≈ 4.9 µM) | 8 µg/mL (≈ 9.8 µM) | 16 µg/mL (≈ 19.6 µM) | 8 µg/mL (≈ 9.8 µM) | 64 µg/mL (≈ 78.4 µM) | 16 µg/mL (≈ 19.6 µM) | 8 µg/mL (≈ 9.8 µM) | > 64 µg/mL | 32 µg/mL (≈ 39.2 µM) | – | Toxic | 0%
